Source: ChEMBL document CHEMBL1122520, “Potential antitumor agents. 43. Synthesis and biological activity of dibasic 9-aminoacridine-4-carboxamides, a new class of antitumor agent” (J Med Chem, 1984)

Tests used:
[1] = Logarithmic association constant determined by ethidium displacement from DNA co-polymers (adenine & thymine)
Method in brief: (§1)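 Binding constants derived from ethidium displacement from synthetic DNA copolymers, assuming competitive binding.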

[2] = Lipophilicity (Rm) (RP-TLC); assay type: physicochemical
[3] = Logarithmic association constant determined by ethidium displacement from DNA co-polymers (G + C); method in brief: as §1
[4] = test system: HCT-8; assay: Concentration required for 50% reduction of counted HCT-8 cells upon exposure for a period of 70h; assay type: functional; details: Homo sapiens, HCT-8, 70 h; read-out: ID50 (the source's name)
Method in brief: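 HCT-8 human colon adenocarcinoma cells grown in Alpha MEM with glutamine for 2 days before drug addition. Drug exposure for 70 h per table footnote, with 4-day incubation stated in methods. Trypsinized cells counted electronically. ID50 = nM concentration reducing counted cells to 50% of controls.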

[5] = test system: L1210; assay: Concentration required for 50% reduction of counted L1210 cells upon exposure for a period of 70h; assay type: functional; details: Mus musculus, L1210, 70 h; read-out: ID50 (the source's name)
Method in brief: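 L1210 leukemia cells cultured with drug for 70 h, then counted. ID50 taken as the nanomolar concentration reducing cell count to 50% of untreated controls.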

[6] = test system: Mus musculus; assay: Percentage increase in lifespan of treated animals over that of animals injected with tumor (10e6 P388 leukemia cells), at the optimal dose of 50 mg/kg day); g=No activity (ILS < 20%); assay type: functional, organism-based; parameters: dose 50 mg/kg
[7] = pKa value for the side-chain cationic center; assay type: physicochemical
[8] = organism: Mus musculus; assay: Percentage increase in lifespan of treated animals over that of animals injected with tumor (10e6 P388 leukemia cells), at the optimal dose of 20 mg/(kg day); assay type: functional
[9] = organism: Mus musculus; assay: Percentage increase in lifespan of treated animals over that of animals injected with tumor (10e6 P388 leukemia cells), at the optimal dose of 8.9 mg/(kg day); g=No activity (ILS < 20%); assay type: functional, organism-based
[10] = organism: Mus musculus; assay: Percentage increase in lifespan of treated animals over that of animals injected with tumor (10e6 P388 leukemia cells), at the optimal dose of 8.9 mg/(kg day); assay type: functional
[11] = organism: Mus musculus; assay: Percentage increase in lifespan of treated animals over that of animals injected with tumor (10e6 P388 leukemia cells), at the optimal dose of 40 mg/(kg day); g=No activity (ILS < 20%); assay type: functional, organism-based
[12] = organism: Mus musculus; assay: Percentage increase in lifespan of treated animals over that of animals injected with tumor (10e6 P388 leukemia cells), at the optimal dose of 13.3 mg/(kg day); assay type: functional
[13] = organism: Mus musculus; assay: Percentage increase in lifespan of treated animals over that of animals injected with tumor (10e6 P388 leukemia cells), at the optimal dose of 30 mg/(kg day); g=No activity (ILS < 20%); assay type: functional, organism-based
[14] = organism: Mus musculus; assay: Percentage increase in lifespan of treated animals over that of animals injected with tumor (10e6 P388 leukemia cells), at the optimal dose of 250 mg/(kg day); g=No activity (ILS < 20%)
[15] = organism: Mus musculus; assay: Percentage increase in lifespan of treated animals over that of animals injected with tumor (10e6 P388 leukemia cells), at the optimal dose of 30 mg/(kg day); assay type: functional
[16] = organism: Mus musculus; assay: Percentage increase in lifespan of treated animals over that of animals injected with tumor (10e6 P388 leukemia cells), at the optimal dose of 5.9 mg/(kg day); assay type: functional
[17] = organism: Mus musculus; assay: Number of mice survived indefinitely out a group of 6; assay type: functional
[18] = organism: Mus musculus; assay: Percentage increase in lifespan of treated animals over that of animals injected with tumor (10e6 P388 leukemia cells), at the optimal dose of 2.6 mg/(kg day); assay type: functional

Row | Log K [1] | Rm [2] | Log K [3] | IC50 [4] [nM] | IC50 [5] [nM] | SMILES | also measured
1 | 6.58 | -1.29 | 6.45 | > 1500 | > 2000 | CN1CCN(C(=O)c2cccc3c(N)c4ccccc4nc23)CC1 | 
2 | 7.18 | -1.06 | 7.66 | > 5000 | > 2000 | CN(C)CCNC(=O)c1ccc2c(N)c3ccccc3nc2c1 | 
3 | 7.51 | -0.93 | 7.6 | 520 | 157 | CN(C)CCCNC(=O)c1cccc2c(N)c3ccccc3nc12 | ILS [6]: No activity (ILS <20%)
4 | 7.49 | -0.89 | 7.43 | 1000 | 430 | CN(C)CCCCNC(=O)c1cccc2c(N)c3ccccc3nc12 | 
5 | 7.17 | -1.11 | 7.65 | 125 | 15 | CNc1c2ccccc2nc2c(C(=O)NCCN(C)C)cccc12 | 
6 | 6.94 | -0.57 | 7.03 | 3200 | 1900 | Nc1c2ccccc2nc2c(C(=O)NCCc3ccccn3)cccc12 | pKa [7]: 5.9; ILS [11]: No activity (ILS <20%)
7 | 7.29 | -1 | 7.58 | 2000 | 1020 | Nc1c2ccccc2nc2c(C(=O)NCCN3CCOCC3)cccc12 | pKa [7]: 6.7; ILS [13]: No activity (ILS <20%)
8 | 7.08 | -1 | 7.55 | > 5000 | > 2000 | CN(C)CCNC(=O)c1ccc2nc3ccccc3c(N)c2c1 | pKa [7]: 8.6; ILS [14]: No activity (ILS <20%)
9 | 7.43 | -0.44 | 7.3 | 2000 | 1180 | CN(C)CCCCCCCNC(=O)c1cccc2c(N)c3ccccc3nc12 | 
10 | 7.45 | -0.73 | 7.45 | 1800 | 1370 | CN(C)CCCCCNC(=O)c1cccc2c(N)c3ccccc3nc12 | 
11 | 6.82 | -1.19 | 7.61 | 540 | 484 | CN(C)CCNC(=O)c1cccc2c(NCCO)c3ccccc3nc12 | ILS [9]: No activity (ILS <20%)
12 | 7.41 | -0.58 | 7.4 | 1750 | 1540 | CN(C)CCCCCCNC(=O)c1cccc2c(N)c3ccccc3nc12 | 

The remaining lines, values behind:

Row | SMILES | Log K [1] | Rm [2] | Log K [3] | IC50 [4] [nM] | IC50 [5] [nM] | also measured
13 | Nc1c2ccccc2nc2c(C(=O)NCCNCCO)cccc12 | 7.34 | -1.06 | 7.73 | 1600 | 77 | pKa [7]: 8.5; ILS [8]: 73%
14 | CN(C)CCNC(=O)c1cccc2c(NCCN(C)C)c3ccccc3nc12 | 7.83 | -1.72 | 8.2 | 1300 | 460 | ILS [9]: No activity (ILS <20%)
15 | CCNc1c2ccccc2nc2c(C(=O)NCCN(C)C)cccc12 | 7.14 | -0.88 | 7.69 | 188 | 94 | ILS [10]: 30%
16 | CCCNc1c2ccccc2nc2c(C(=O)NCCN(C)C)cccc12 | 7.23 | -0.57 | 7.79 | 203 | 46 | ILS [12]: 64%
17 | CCCCCCNc1c2ccccc2nc2c(C(=O)NCCN(C)C)cccc12 | 7 | -0.04 | 7.79 | 210 | 65 | ILS [15]: 88%
18 | CCCCCNc1c2ccccc2nc2c(C(=O)NCCN(C)C)cccc12 | 6.91 | -0.23 | 7.58 | 160 | 43 | ILS [12]: 64%
19 | CCCCNc1c2ccccc2nc2c(C(=O)NCCN(C)C)cccc12 | 7.1 | -0.34 | 7.69 | 150 | 41 | ILS [8]: 70%
20 | COCCNc1c2ccccc2nc2c(C(=O)NCCN(C)C)cccc12 | 6.73 | -0.76 | 7.35 | 400 | 85 | ILS [12]: 47%
21 | NCCNC(=O)c1cccc2c(N)c3ccccc3nc12 | 7.36 | -1.18 | 7.67 | 1500 | 414 | pKa [7]: 9.1; ILS [8]: 71%
22 | CCN(CC)CCNC(=O)c1cccc2c(N)c3ccccc3nc12 | 7.26 | -0.67 | 7.59 | 83 | 5.5 | pKa [7]: 9.2; ILS [16]: 70%
23 | CN(C)CCNC(=O)c1cccc2c(N)c3ccccc3nc12 |  | -1.11 |  | 55 |  | Survivors [17]: 1
24 | Nc1c2ccccc2nc2c(C(=O)NCCN3CCCCC3)cccc12 | 7.12 | -0.7 | 7.1 | 380 | 102 | pKa [7]: 8.9; ILS [18]: 33%
